According to PMC2928052 (Journal of medicinal chemistry, 2010):
Entries after “also recorded” stand apart in the source; their conditions may differ.

Key:
[1] = tested on: HIV-1 FSS with multiple mutations in the loop region (entry 8); experiment: Fluorescence titration, Table 1 entry 8; format: binding; conditions: entry 8, multiple mutations in the loop region
[2] = target: unrelated RNA hairpin (entry 10); experiment: Fluorescence titration, Table 1 entry 10; format: binding
How it was run: (§1)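 5′-Cy3-labelled oligonucleotide (400 or 500 nM) in 1X PBS pH 7.2 was heated to 65 °C for 4 min, MgCl2 was added, and the sample was cooled slowly to RT. Test compound was titrated in (100 nM–10 μM), with ≥10 min equilibration per addition. Excitation was 550 nm and emission was read at 564.1 nm. Dilution-corrected ΔFU was fit to a 1-site ligand-depletion model, with ≥2 titrations.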

[3] = tested on: biotinylated HIV-1 FSS RNA; experiment: SPR binding kinetics, RNA immobilized on streptavidin-coated CM5 chip; conditions: 1X PBS, 5 mM MgCl2, 0.005 % Tween-20, 1:1 global fit to six sensorgrams
[4] = target: unrelated RNA hairpin (entry 11); experiment: Fluorescence titration, Table 1 entry 11; format: binding
How it was run: as §1

[5] = tested on: HIV-1 FSS with single mutation in the loop region (entry 7); experiment: Fluorescence titration, Table 1 entry 7; format: binding; conditions: entry 7, single mutation in the loop region
[6] = target: DNA homolog of the HIV-1 FSS (entry 9); experiment: Fluorescence titration, Table 1 entry 9; format: binding
How it was run: as §1

[7] = target: unrelated RNA hairpin (entry 10); conditions: Table 1 entry 10; compound immobilized on chip; previously reported; cited from earlier work
[8] = target: HIV-1 FSS RNA (upper stem-loop of the HIV-1 frameshift-stimulating RNA); experiment: Fluorescence titration of compound into 5′-Cy3-labeled RNA; format: binding, HIV-1 (group M subtype D); conditions: Table 2, average ± standard deviation of 3 replicate titrations

Row | Molecule | reduction in the binding relative to HIV-1 FSS [1] [fold] | Binding constant (KD), Solution [2] | Association rate (kon) [3] | Dissociation rate (koff) [3] | Binding constant (KD), Solution [4] | reduction in the binding relative to HIV-1 FSS [5] [fold] | Binding constant (KD), Solution [6] | Binding constant (KD), SPR [7] | KD [8]
1 | (Cys-Pro-Phe)2 (disulfide) [Compound 1] | 4 | No saturable binding | 1790 M⁻¹ s⁻¹ | 0.0141 s⁻¹ | No saturable binding | 2 | No saturable binding | No binding | –
2 | NC[C@@H]1O[C@H](O[C@H]2[C@@H](O)[C@H](O[C@@H]3[C@@H](O)[C@H](N)C[C@H](N)[C@H]3O[C@H]3O[C@H](CN)[C@@H](O)[C@H](O)[C@H]3N)O[C@@H]2CO)[C@H](N)[C@@H](O)[C@@H]1O [Neomycin, neomycin, reference compound] | – | – | too rapid to determine accurately | too rapid to determine accurately | – | – | – | – | –
3 | (Cys-Pro-Phe)2 (disulfide) [Compound 5] | – | – | – | – | – | – | – | – | completely ablated binding; also recorded: No Binding
